The record followed here is ChEMBL document CHEMBL1129404, “6-phenyl-1,4-dihydropyridine derivatives as potent and selective A3 adenosine receptor antagonists” (J Med Chem, 1996).

Chain of Adenosine receptor A2a (P30543 whole entry): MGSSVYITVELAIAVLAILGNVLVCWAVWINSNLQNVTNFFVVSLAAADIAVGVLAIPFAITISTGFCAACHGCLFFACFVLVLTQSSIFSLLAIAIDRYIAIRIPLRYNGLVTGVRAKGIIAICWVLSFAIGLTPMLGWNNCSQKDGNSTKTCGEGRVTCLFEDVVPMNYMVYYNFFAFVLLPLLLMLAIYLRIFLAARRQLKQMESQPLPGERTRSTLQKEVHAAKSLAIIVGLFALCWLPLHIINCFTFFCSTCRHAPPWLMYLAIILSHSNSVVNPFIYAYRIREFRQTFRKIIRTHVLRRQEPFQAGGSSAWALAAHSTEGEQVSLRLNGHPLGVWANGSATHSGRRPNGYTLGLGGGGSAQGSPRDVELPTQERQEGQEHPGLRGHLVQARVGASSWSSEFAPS

System in the first experiment: not listed separately
In words: Relative binding affinities for rat adenosine A1 and human adenosine A3 receptors; Selectivity ratio.
Details: not given
In short, it runs like this:
(§1)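 Ratio of Ki values: rat A1 ([3H]-(R)-PIA, rat cortical membranes) over human A3 ([125I]AB-MECA, HEK-293 membranes), each Ki derived by Cheng-Prusoff from competition curves.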
For `CCOC(=O)C1=C(C)NC(C)=C(C(=O)OC)C1/C=C/c1ccccc1` (stereo not given), the Ratio was 24.

Take `CCOC(=O)c1c(C)nc(-c2ccccc2)c(C(=O)OCc2ccccc2)c1C#Cc1ccccc1`: the Ratio came out at 4.2.

In a further experiment the target is T1, Adenosine receptor A1 (Rattus norvegicus) (UniProt P25099).
T1 sequence (whole entry): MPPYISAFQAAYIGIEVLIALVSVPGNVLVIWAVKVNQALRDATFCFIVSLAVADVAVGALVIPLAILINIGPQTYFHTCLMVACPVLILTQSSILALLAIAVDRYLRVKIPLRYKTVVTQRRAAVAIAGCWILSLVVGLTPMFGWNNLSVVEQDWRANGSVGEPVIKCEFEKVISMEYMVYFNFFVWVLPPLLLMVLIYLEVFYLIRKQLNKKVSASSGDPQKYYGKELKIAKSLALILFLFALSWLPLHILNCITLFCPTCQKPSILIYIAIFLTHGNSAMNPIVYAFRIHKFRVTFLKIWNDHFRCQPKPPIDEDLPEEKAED
The experiment in a line: Binding affinity for Adenosine A1 receptor of rat cerebral cortex membrane with [3H](R)-PIA. The experiment is classed as tissue-based.
Details: not given
In short, it runs like this: (§2)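 Rat cerebral cortex membranes prepared with adenosine deaminase (3 units/mL), preincubated 30 min at 30 °C, with deaminase also present during incubation with [3H]-(R)-PIA. Competitor used at five or more concentrations spanning 3 orders of magnitude.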
Molecule `CCOC(=O)C1=C(c2ccccc2)N=C(C)/C(=C(/O)OCc2ccccc2)C1/C=C/c1ccccc1` (stereo not given) showed an Inhibition (at concentration M) of less than 10%.

System in another experiment: not listed separately
The experiment in a line: Relative affinities for rat adenosine A1 and human adenosine A3 receptors.
Details: not given
The method, boiled down:
as §1
`CCOC(=O)c1c(C)nc(-c2ccccc2)c(C(=O)OCC)c1C`: the Selectivity ratio was determined as 1.7.

A further experiment has as its target Adenosine receptor A2a (Rattus norvegicus) (UniProt P30543). In words: Binding affinity for Adenosine A2A receptor in rat striatal membrane with [3H]-CGS- 21680. The following applies: Striatum. The experiment is classed as cell membranes. Also on record: concentration or dose not given beside the values.
On to `CCO/C(O)=C1\C(C)=NC(c2ccccc2)=C(C(=O)OCc2ccccc2)C1/C=C/c1ccccc1` (stereo not given), for which the Inhibition (at concentration M) was 15%.

`CCOC(=O)C1=C(c2ccccc2)N=C(C)/C(=C(/O)OCC)C1C=C(c1ccccc1)c1ccccc1` (stereo not given): the Inhibition (at concentration M) worked out at 12%.

Turning to `CCOC(=O)C1=C(c2ccc(C)cc2)N=C(C)/C(=C(/O)OCC)C1/C=C/c1ccccc1` (stereo not given), the Inhibition (at concentration M) worked out at 37%.

`CCO/C(O)=C1\C(C)=NC(c2ccccc2)=C(C(=O)OCc2ccccc2)C1C#Cc1ccccc1` (stereo not given) came in with an Inhibition (at concentration M) of less than 10%.

Regarding `CCOC(=O)C1=C(c2ccccc2)N=C(C)/C(=C(/O)OCc2ccccc2)C1C#Cc1ccccc1` (stereo not given), the Inhibition (at concentration M) was less than 10%.

As for `CCOC(=O)C1=C(c2ccccc2)N=C(C)/C(=C(/O)OCC)C1C#Cc1ccccc1` (stereo not given), the Inhibition (at concentration M) was found to be 26%.

The next experiment deals with T1, Adenosine receptor A1 (Rattus norvegicus). The experiment in a line: Binding affinity for Adenosine A1 receptor in rat cerebral cortex membrane with [3H]-(R)-PIA. Format: cell membranes.
Details: not given
In short, it runs like this:
as §2
With `CCO/C(O)=C1\C(C)=NC(c2ccccc2)=C(C(=O)OCc2ccccc2)C1/C=C/c1ccccc1` (stereo not given), the Inhibition (at concentration M) amounted to 35%.

`CCOC(=O)C1=C(c2ccccc2)N=C(C)/C(=C(/O)OCc2ccccc2)C1C#Cc1ccccc1` (stereo not given) registered an Inhibition (at concentration M) of 24%.

A further experiment deals with Adenosine receptor A2a (Rattus norvegicus) (UniProt P30543). In words: Inhibition of [3H]-CGS- 21680 binding to Adenosine A2A receptor of rat striatal membrane. Also on record: concentration or dose not given beside the values. The following applies: concentration not given here.
Chain of Adenosine receptor A2a (Rattus norvegicus) (P30543 whole entry): as the sequence (P30543 whole entry) above
The molecule `CCOC(=O)C1=C(c2ccccc2)N=C(C)/C(=C(/O)OCC)C1/C=C/c1ccccc1[N+](=O)[O-]` (stereo not given) yielded an inhibition of less than 10%.

Regarding `CCOC(=O)C1=C(c2ccccc2)N=C(C)/C(=C(/O)OCC)C1/C=C/c1ccccc1OC` (stereo not given), the inhibition came out at 17%.

As to `CCOC(=O)C1=C(c2ccsc2)N=C(C)/C(=C(/O)OCC)C1/C=C/c1ccccc1` (stereo not given), the inhibition is less than 10%.

Molecule `CCOC(=O)C1=C(c2ccccc2)N=C(C)/C(=C(/O)OCC)C1/C=C/c1ccc([N+](=O)[O-])cc1` (stereo not given) gave an inhibition of 33%.

In turn, `CCOC(=O)C1=C(c2ccoc2)N=C(C)/C(=C(/O)OCC)C1/C=C/c1ccccc1` (stereo not given) registered an inhibition of 35%.

As for `CCOC(=O)C1=C(c2ccc(OC)cc2)N=C(C)/C(=C(/O)OCC)C1/C=C/c1ccccc1` (stereo not given), the inhibition was less than 10%.

Molecule `CCOC(=O)C1=C(c2ccccc2)N=C(C)/C(=C(/O)OCc2ccccc2)C1/C=C/c1ccc([N+](=O)[O-])cc1` (stereo not given) gave an inhibition of less than 10%.

For the molecule `CCO/C(O)=C1\C(C)=NC(c2ccccc2)=C(C(=O)OCc2ccccc2)C1/C=C/c1ccc([N+](=O)[O-])cc1` (stereo not given), the inhibition is less than 10%.

In turn, `CCOC(=O)C1=C(c2ccc(Cl)cc2)N=C(C)/C(=C(/O)OCC)C1/C=C/c1ccccc1` (stereo not given) had an inhibition of 12%.

`CCOC(=O)C1=C(C)NC(C)=C(C(=O)OCc2ccccc2)C1/C=C/c1ccccc1` (stereo not given) displayed an inhibition of 14%.

The molecule `CCOC(=O)c1c(C)nc(-c2ccccc2)c(C(=O)OCc2ccccc2)c1C#Cc1ccccc1` had an inhibition of 43%.

For a further experiment, the target named is T1, Adenosine receptor A1 (Rattus norvegicus). In words: Binding affinity for Adenosine A1 receptor in rat cerebral cortex membrane with [3H](R)-PIA. Particulars: concentration not given here. Format: cell membranes. The method, boiled down: as §2
`CCOC(=O)C1=C(c2ccccc2)N=C(C)/C(=C(/O)OCc2ccccc2)C1/C=C/c1ccc([N+](=O)[O-])cc1` (stereo not given): the inhibition was less than 10%.

The molecule `CCO/C(O)=C1\C(C)=NC(c2ccccc2)=C(C(=O)OCc2ccccc2)C1/C=C/c1ccc([N+](=O)[O-])cc1` (stereo not given) showed an inhibition of 33%.

Another experiment concerns the target Adenosine receptor A2a (Rattus norvegicus, UniProt P30543). In words: Displacement of [3H]-CGS- 21680 from Adenosine A2A receptor of rat striatal membrane.
Details: not given
For orientation: Displacement assays read how much labelled ligand stays bound in the presence of the test substance.
For the molecule `CCOC(=O)C1=C(c2ccccc2)N=C(C)/C(=C(/O)OCC)C1CC` (stereo not given), the affinity corresponds to a Ki of 14.5 µM.

With `CCO/C(O)=C1\C(C)=NC(C)=C(C(=O)OC)C1CC` (stereo not given), the Ki came out at 7.89 µM.

As for `CCOC(=O)c1c(C)nc(-c2ccccc2)c(C(=O)OCC)c1/C=C/c1ccccc1`, the Ki is 2.4 µM.

Take `CCO/C(O)=C1\C(C)=NC(c2ccccc2)=C(C(=O)OCc2ccccc2)C1C` (stereo not given): the affinity corresponds to a Ki of 3.15 µM.

Turning to `CCOC(=O)C1=C(C)N=C(C)/C(=C(/O)OCC)C1/C=C/c1ccccc1` (stereo not given), affinity was put at a Ki of 9.23 µM.

In general, inhibition refers to the drop in the measured response relative to a control, in per cent. One may read the Ki as a dissociation constant, usually derived from enzyme kinetics or from competition with a known ligand.
